Laboratory results taken from ChEMBL document CHEMBL1131033, “Selective endothelin A receptor antagonists. 4. Discovery and structure-activity relationships of stilbene acid and alcohol derivatives” (J Med Chem, 1998).
pIC50: −log10 of the molar value.

Molecular target: T1, Endothelin-1 receptor (Rattus norvegicus, UniProt P26684)
T1 sequence (P26684 whole entry): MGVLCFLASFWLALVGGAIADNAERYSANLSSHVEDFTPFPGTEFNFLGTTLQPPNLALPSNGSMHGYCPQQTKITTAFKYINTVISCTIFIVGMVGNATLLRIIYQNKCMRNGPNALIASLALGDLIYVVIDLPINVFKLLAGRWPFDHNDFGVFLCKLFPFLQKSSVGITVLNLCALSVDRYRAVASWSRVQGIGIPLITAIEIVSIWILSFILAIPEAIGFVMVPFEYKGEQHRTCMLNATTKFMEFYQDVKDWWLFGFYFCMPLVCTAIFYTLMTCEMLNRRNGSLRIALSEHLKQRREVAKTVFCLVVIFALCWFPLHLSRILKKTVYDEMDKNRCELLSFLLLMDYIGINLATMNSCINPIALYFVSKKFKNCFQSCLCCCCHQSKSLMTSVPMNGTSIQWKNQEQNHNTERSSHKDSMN
Test: Concentration required to inhibit 50% Et-1 binding to endothelin A receptor in rat A-10 cells.
Format: cell-based, A10
Settings: not given
Procedure, shortened: (§1)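 Rat aortic smooth muscle A10 cells grown to confluence in DMEM with 10% FBS, harvested, and frozen. Nonspecific binding defined with 500 nM unlabeled ET-1. Bound ligand separated by vacuum filtration and gamma-counted. IC50 from curve fitting, usually in duplicate.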

SMILES	pIC50
N#Cc1ccc(OCc2cccnc2)cc1/C=C(/C(=O)O)c1ccccc1	6.82
O=C(O)/C(=C/c1cc(OCc2ccsc2)ccc1[N+](=O)[O-])c1c(F)cccc1Cl	5.70
O=C(O)CCC(Oc1cccc(OCc2ccccc2)c1)c1ccccc1 (stereo not given)	5.70
O=C(O)/C(=C/c1cc(OCc2ccsc2)ccc1[N+](=O)[O-])c1ccccc1	6.30
O=C(O)/C(=C/c1cc(OCc2ccsc2)ccc1[N+](=O)[O-])c1ccccc1Cl	5.89
O=C(O)/C(=C/c1cc(OCc2ccsc2)ccc1Br)c1ccccc1	6.15
O=C(O)/C(=C/c1cccc(OCc2ccccc2)c1)c1ccccc1	5.22
O=C(O)/C(=C/c1cc(OCc2ccccc2)ccc1[N+](=O)[O-])c1ccccc1	6.22
N#Cc1ccc(OCc2ccc3c(c2)OCO3)cc1/C=C(/C(=O)O)c1ccccc1	5.89
O=C(O)/C(=C/c1cc(OCc2ccsc2)ccc1[N+](=O)[O-])c1ccccc1F	6.22
N#Cc1ccc(OCc2ccsc2)cc1/C=C(/C(=O)O)c1ccc2c(c1)OCO2	6.70
O=C(O)CC/C(=C/c1cccc(OCc2ccccc2)c1)c1ccccc1	5.28

Next, values leading:

pIC50	SMILES
5.85	O=[N+]([O-])c1ccc(OCc2ccsc2)cc1/C=C(/CO)c1ccccc1
6.10	N#Cc1ccc(OCc2ccsc2)cc1/C=C(/CO)c1ccccc1
6.40	O=[N+]([O-])c1ccc(OCc2ccsc2)cc1/C=C(/CO)c1ccccc1Cl
6.70	N#Cc1ccc(OCc2ccsc2)cc1/C=C(/C(=O)O)c1ccccc1Cl
5.96	COc1cccc(/C(=C\c2cc(OCc3ccsc3)ccc2C#N)C(=O)O)c1
6.15	N#Cc1ccc(OCc2ccsc2)cc1/C=C(/CCC(=O)O)c1ccccc1
6.52	Cc1ccccc1/C(=C\c1cc(OCc2ccsc2)ccc1C#N)C(=O)O
5.68	OC/C(=C/c1cc(OCc2ccsc2)ccc1Br)c1ccccc1
6.52	Cc1ccccc1/C(=C\c1cc(OCc2ccsc2)ccc1C#N)CO

Molecular target: T2, Endothelin-1 receptor (Rattus norvegicus) (UniProt P26684)
T2 sequence (whole entry): T1 sequence (P26684 whole entry)
Test: Concentration required to inhibit 50% Et-1 binding to Endothelin A receptor in rat A-10 cells.
Format: cell-based
Set-up: concentration or dose not given beside the values
Settings: A10; concentration not given here
Procedure, shortened: as §1

SMILES	inhibition
COc1ccc(C#N)c(/C=C(/C(=O)O)c2ccccc2)c1	< 20%
Nc1ccc(OCc2ccsc2)cc1/C=C(/C(=O)O)c1ccccc1F	< 20%

Next, values leading:

inhibition	SMILES
< 20%	COC/C(=C/c1cc(OCc2ccsc2)ccc1C#N)c1ccccc1C
< 20%	COc1ccc(/C(=C\c2cc(OCc3ccsc3)ccc2C#N)C(=O)O)cc1
